Screening results as filed in PubChem.
PREPL inh: inhibits the human prolyl oligopeptidase-like enzyme; recombinant PREPL, fluorescence polarization activity-based probe; 320,000 compounds, 0.68% hits; AID 2751; inhibition, % at 5.96 µM; in the data active = inhibition above about 43%
proCasp7 act: activates human procaspase-7, counter-screen for procaspase-3 activators; P55210; recombinant procaspase-7, Ac-DEVD-pNA absorbance 405 nm; D23A/D198A/D206A triple mutant, cannot self-cleave; scale: DMSO 0, 5 µM enzyme 100; activation, % at 8.5 µM; 330,000 compounds, 0.093% hits; AID 463210;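 active = percent activation above the screen-wide mean plus 3 SD, cut at about 25% in these data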
Target sequence (P55210 whole entry D23A/D198A/D206A): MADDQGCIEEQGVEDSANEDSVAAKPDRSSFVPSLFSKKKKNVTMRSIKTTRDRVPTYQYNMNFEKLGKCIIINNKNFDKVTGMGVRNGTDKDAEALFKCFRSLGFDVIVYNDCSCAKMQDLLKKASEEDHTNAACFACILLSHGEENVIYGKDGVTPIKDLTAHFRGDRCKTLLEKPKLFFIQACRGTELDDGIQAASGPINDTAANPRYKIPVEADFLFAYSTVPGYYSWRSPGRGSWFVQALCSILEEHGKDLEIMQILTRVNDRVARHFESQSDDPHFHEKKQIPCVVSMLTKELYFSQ
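Assay system: Uncleavable procaspase-7 mutant enzyme; Input: 2 µM procaspase-7 mutant as dispensed; Also added: DEVD-pNA substrate; Medium: Zinc-free HEPES pH 7.4 with 300 mM NaCl, 0.01% Triton X-100; Timing: 1 h compound preincubation, 2 h substrate cleavage, 25 °C; Measured by: Epi-absorbance of released pNA at 405 nm, two timepoints.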
LYPLA2 inh: counter-screen for PME1 inhibitors: inhibitors of human LYPLA2. O95372. recombinant LYPLA2, FP-Rh probe fluorescence polarization. inhibition, % at 5.9 µM. 320,000 compounds, 0.38% hits;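 active = inhibition above the screen-wide mean plus 3 SD, limit set per campaign, cut at about 26% in these data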
procasp3 activ: procaspase-3 (human) activation; P42574; recombinant procaspase-3 D3A, Ac-DEVD-pNA absorbance 405 nm; activation, % at 8.5 µM; 330,000 compounds, 0.11% hits; AID 463141;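 active = activation above the mean of all tested compounds plus 3 SD, cut at about 21% in these data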
Target sequence (P42574 whole entry D9A/D28A/D175A): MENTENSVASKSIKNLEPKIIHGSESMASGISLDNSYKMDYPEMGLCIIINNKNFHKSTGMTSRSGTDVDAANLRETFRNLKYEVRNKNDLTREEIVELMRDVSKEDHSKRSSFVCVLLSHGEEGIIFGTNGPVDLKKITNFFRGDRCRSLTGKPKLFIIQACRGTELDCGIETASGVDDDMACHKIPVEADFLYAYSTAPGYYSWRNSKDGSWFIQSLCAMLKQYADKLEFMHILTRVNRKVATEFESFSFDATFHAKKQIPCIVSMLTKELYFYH
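assay system = Procaspase-3 D3A mutant | signal = absorbance at 405 nm, 0 and 120 min | times = 1 h preincubation plus 2 h reaction at 25 °C | repeats = single replicate | read-out = % activation between DMSO and enzyme-spiked controls | medium = Zinc-free HEPES saline buffer with Triton X-100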
LYPLA1 inh: counter-screen for PME1 inhibitors: inhibitors of human LYPLA1. O75608. recombinant LYPLA1, FP-Rh probe fluorescence polarization. inhibition, % at 5.9 µM. 320,000 compounds, 0.16% hits;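 active = inhibition above the mean of all tested compounds plus 3 SD, set per campaign, cut at about 14% in these data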;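 note: inhibitors block serine hydrolase probe labeling of LYPLA1 so polarization falls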
proCasp7 act trip: counter-screen: procaspase-7 (human) activation in triplicate; 210 tested, under 10 active; recombinant procaspase-7, Ac-DEVD-pNA absorbance; asp23/198/206-to-Ala mutant, cannot self-cleave; activation, % at 8.5 µM; shares compounds with procasp3 activ;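 active = mean activation above a set limit taken from an earlier procaspase-7 screen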
proCasp3 confirm: confirmation of human procaspase-3 activators. shares compounds with procasp3 activ. recombinant PC-3 D3A, Ac-DEVD-pNA absorbance 405 nm; 100% is higher-enzyme control. activation, % at 8.5 µM. 210 compounds, 10% hits;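 active = mean activation above a set limit carried over from the earlier primary screen, cut at about 22% in these data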
PC3 dual counter: counter-screen for dual procaspase-3/7 activators: human procaspase-3 activation; shares compounds with proCasp7 act; recombinant PC-3 D3A, Ac-DEVD-pNA absorbance 405 nm; aspartates 9, 28, 175 changed to alanine; 100% = enzyme control; activation, % at 8.5 µM; 290 tested, under 10 active; AID 493114;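 active = mean percent activation across triplicates above a set limit taken from the earlier primary procaspase-3 screen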
PC7 dual conf: procaspase-7 (human) activation, dual activator confirmation; 290 tested, under 10 active; recombinant procaspase-7, Ac-DEVD-pNA absorbance 405 nm; D23A/D198A/D206A mutant that cannot self-cleave; shares compounds with proCasp7 act; activation, % at 8.5 µM;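 active = mean activation above a set limit carried over from the earlier primary screen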
Large screens that a line does not name were inactive (follow-up assays come after a bar, where shown). Shown are actives, neighbours in structure and some others; about 1% of the full set was active somewhere.

Cc1ccc(NC(=S)N/N=C2\CC(C)(C)Oc3ccc(O)cc32)cc1	none
O=c1c(-c2nc3ccccc3s2)cccn1Cc1ccccc1	proCasp7 act 56 | PC3 dual counter inactive | PC7 dual conf inactive
Cn1c2ccccc2c(=O)c2cc(C#Cc3ccsc3)ccc21	proCasp7 act 40, procasp3 activ 39 | PC3 dual counter inactive | PC7 dual conf inactive
Cn1c2ccccc2c(=O)c2cc(C#CC3(O)CCCCC3)ccc21	proCasp7 act 180, procasp3 activ 41 | PC3 dual counter inactive | PC7 dual conf inactive
Cn1c2ccccc2c(=O)c2ccc(C#Cc3ccccn3)cc21	proCasp7 act 27 | PC3 dual counter inactive | PC7 dual conf inactive
CSc1ccc(C=NNc2ccc(S(=O)(=O)Nc3ccccc3C(=O)O)cc2[N+](=O)[O-])cc1	none (no result: LYPLA2 inh, LYPLA1 inh)
CS(=O)(=O)N1N=C(c2ccco2)CC1c1ccco1 (stereo not given)	proCasp7 act 36 | PC3 dual counter inactive | PC7 dual conf inactive
Cc1ccc(Cn2cccc(-c3nc4ccccc4s3)c2=O)cc1	proCasp7 act 43 | PC3 dual counter inactive | PC7 dual conf inactive
O=C(O)CCc1ccc(S(=O)(=O)Nc2ccc(OCc3ccccc3)cc2)cc1	none
COc1cccc(NC(=O)c2ccnc(N3CCC(C(=O)NCc4cc(OC)ccc4OC)CC3)c2)c1	proCasp7 act 33 | PC3 dual counter inactive | PC7 dual conf inactive
COc1ccc(C(=O)C[n+]2ccc3c(c2)nc(-c2ccccc2)n3C)cc1	none
CN1C(=O)c2cccc(NCCCN3C(=O)c4ccccc4C3=O)c2C1=O	none
O=C(O)Cc1sc(Nc2ccccc2)nc1-c1ccc(Cl)cc1	none
Nc1c(S(=O)(=O)c2cccs2)c2nc3ccccc3nc2n1Cc1cccs1	proCasp7 act 78, procasp3 activ 82 | PC3 dual counter inactive | PC7 dual conf inactive
Cc1ccc(Oc2nc3c(C)cccn3c(=O)c2/C=C(\C#N)C(N)=O)cc1	proCasp7 act 46, procasp3 activ 22 | PC3 dual counter inactive | PC7 dual conf inactive
O=c1oc2ccccc2c2oc3cc(O)c(O)cc3c12	none
CCN(CC)S(=O)(=O)c1ccc2c(c1)c(=O)c(C(=O)N1CCOCC1)cn2C	procasp3 activ 46 | proCasp7 act trip inactive | proCasp3 confirm inactive
CC1CCC(NC(=O)c2ccc(CS(=O)(=O)Cc3ccccc3F)o2)CC1 (stereo not given)	none
CCOC(=O)c1ccc2nc(Nc3nc4ccc(F)cc4s3)sc2c1	proCasp7 act 31 | PC3 dual counter inactive | PC7 dual conf inactive
Cc1cc(C=NCCO)c(C)n1-c1cc(Cl)ccc1Cl	none
COc1ccccc1NC(=O)Nc1cccc(NC(C)=O)c1	proCasp7 act 74 | PC3 dual counter inactive | PC7 dual conf inactive
O=C1NC(=O)c2cc(Br)cc3cccc1c23	none
COc1ccc(NS(=O)(=O)c2ccc3oc(Nc4ccc5c(c4)OCCO5)nc3c2)cc1	none
COc1ccc(C(=O)NNC(=O)c2cc3cc([N+](=O)[O-])ccc3oc2=O)cc1OC	none
c1ccc2c(-c3c[nH]c4ccccc34)c3ccccc3nc2c1	proCasp7 act 33 | PC3 dual counter inactive | PC7 dual conf inactive
CC1Oc2ccccc2N(CC(=O)NCCCN2CCOCC2)C1=O (stereo not given)	none
Cc1ccc(C(=O)N/N=C/C2=Cc3ccccc3OC2C)cc1 (stereo not given)	proCasp7 act 34 | PC3 dual counter inactive | PC7 dual conf inactive
COc1ccc(O)c(C(=O)c2cnn(S(=O)(=O)c3ccc(C)cc3)c2)c1	none
CCN(CC)c1ccc2cc(C(N)=O)c(=N)oc2c1	none
CCCCN(C1CCS(=O)(=O)C1)S(=O)(=O)c1cccs1 (stereo not given)	none
COc1ccc(OC)c(/C=N/NC(=O)c2cc3c(OC)c(OC)ccc3[nH]2)c1	none
COc1cc(OC)c(OC)cc1/C=C1/Cc2ccccc2C1=O	proCasp7 act 28 | PC3 dual counter inactive | PC7 dual conf inactive
O=c1cc(CN2CCN(S(=O)(=O)c3ccc4c(c3)OCCO4)CC2)c2ccc(O)cc2o1	procasp3 activ 22 | proCasp7 act trip inactive | proCasp3 confirm inactive
COc1ccc2cc1Oc1ccc(cc1)C[C@H]1c3c(cc(OC)c4c3Oc3c(ccc5c3[C@H](C2)N(C)CC5)O4)CCN1C	none (no result: LYPLA2 inh, LYPLA1 inh)
Cn1c(N)nc2nc(CCc3ccccc3)c(=O)[nH]c2c1=O	procasp3 activ 22 | proCasp7 act trip inactive | proCasp3 confirm inactive
COC(=O)c1cccc(N(CC(=O)NC2CCCC2)C(=O)CCC(=O)Nc2cc(C)on2)c1	proCasp7 act 57 | PC3 dual counter inactive | PC7 dual conf inactive
CCOc1cc(CNc2ccc(N3CCN(C(C)=O)CC3)cc2)cc(Br)c1OC	none
CC(=O)c1ccc(N2CCN(C(=O)c3ccc4ccccc4n3)CC2)cc1	none
COc1ccc(N2C(=NC(=O)C3CCCCC3)SC3CS(=O)(=O)CC32)cc1Cl (stereo not given)	none
CCc1ccc(N2CC(C(=O)Nc3ccc(S(=O)(=O)Nc4ncccn4)cc3)CC2=O)cc1 (stereo not given)	none
O=C(CN1C(=O)/C(=C\c2ccccc2Br)Oc2ccccc21)NCCCN1CCOCC1	procasp3 activ 32 | proCasp7 act trip inactive | proCasp3 confirm inactive
COc1ccc(CNC(=O)C2CCN(c3cc(C(=O)Nc4cccc(OC)c4)ccn3)CC2)cc1	proCasp7 act 53 | PC3 dual counter inactive | PC7 dual conf inactive
O=C(c1ccc(-c2ccc([N+](=O)[O-])cc2)o1)N1CCN(S(=O)(=O)c2cccs2)CC1	none
COc1ccc(/C(O)=C/c2nc3ccc(C(=O)NCCc4cccc(C)c4)cc3[nH]c2=O)cc1OC	none
N#Cc1ccc(C(=O)NCC2CCCCC2)cc1	none
OCCC1CN(Cc2ccc(F)cc2Cl)CCN1CCc1ccccc1 (stereo not given)	none
COc1ccc(C2CC(c3ccncc3)=NN2c2ccc(S(N)(=O)=O)cc2)cc1 (stereo not given)	none (no result: PREPL inh, LYPLA2 inh, LYPLA1 inh)
